CHO parental Ca – ATP-evoked calcium signal inhibitors, parental CHO, primary screen, counter-screen for OX1R antagonist project, cell-based, fluorescence, Fluo-8 calcium dye | parental CHO-K1, ATP-induced calcium, Fluo-8 fluorescence | inhibition, % at 5.6 µM | hit rate 0.63% among 330,000;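 active = inhibition above that plate's mean sample inhibition plus 3 SD, cut at about 26% in these data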;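 note: 0% = ATP-challenged DMSO wells and 100% = DMSO wells without ATP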
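test system = CHO parental line | reagent = ATP stimulus | measured by = intracellular calcium via Fluo-8 no-wash fluorescent dye | control set = ATP and no-ATP DMSO wells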
OX1R antag-1 – antagonists of human orexin 1 receptor (OX1R); hit rate 1.8% among 330,000; inhibition, % at 6.6 µM; OX1R-expressing cells, FRET antagonist read-out; Orexin/Hypocretin receptor type 1 (Homo sapiens), O43613; AID 485270, 2010; in the data active = inhibition mostly above about 38%, no sharp cut-off; inactive = mostly below about 40%;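 note: 0% = agonist challenge alone and 100% = reference antagonist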
Target sequence (O43613 whole entry, looked up): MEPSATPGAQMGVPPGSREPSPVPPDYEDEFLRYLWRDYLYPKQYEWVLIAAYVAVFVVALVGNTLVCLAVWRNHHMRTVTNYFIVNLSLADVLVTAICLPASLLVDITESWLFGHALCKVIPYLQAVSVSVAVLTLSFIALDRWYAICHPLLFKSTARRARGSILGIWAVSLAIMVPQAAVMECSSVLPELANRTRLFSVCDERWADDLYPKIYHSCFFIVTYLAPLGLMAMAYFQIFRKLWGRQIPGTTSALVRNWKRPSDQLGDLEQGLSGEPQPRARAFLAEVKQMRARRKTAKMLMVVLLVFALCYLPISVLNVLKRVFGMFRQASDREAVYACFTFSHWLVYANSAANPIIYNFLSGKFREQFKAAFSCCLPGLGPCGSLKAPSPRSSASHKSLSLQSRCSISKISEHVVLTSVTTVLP
OX1R antag-2 – OX1R (HCRTR1) antagonists, primary screen, fluorescence, CHO/OX1R cells, Fluo-8 calcium, orexin A; Orexin/Hypocretin receptor type 1 (Homo sapiens), O43613; Fluo-8 calcium fluorescence; inhibition, % at 5 µM; hit rate 0.43% among 330,000;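 active = inhibition above its plate's threshold, mean inhibition of all tested compounds on the plate plus 3 SD, cut at about 37% in these data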;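 note: 0% = orexin A challenge wells and 100% = SB-334867-A antagonist wells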
CHO-K1 Ca PAM – nonselective calcium activators in parental CHO-K1 cells, primary screen, counter-screen for M1 PAM project, cell-based, Fluo-8 calcium fluorescence, full deck, 1536-well | ATP EC20; 0% at ATP EC20, 100% at ATP max | activation, % at 3 µM | hit rate 0.02% among 360,000 | AID 602247, 2012;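 active = activation above the run cutoff, the mean activation of all test compounds plus 3 SD, cut at about 40% in these data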;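 note: peak over basal fluorescence ratio in a 140 s read after ATP addition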
M1 ag parental – counter-screen for M1 agonists: effect in parental CHO-K1 cells | Fluo-8 calcium fluorescence; scaled to maximal ATP response, vehicle zero | activation, % at 3 µM | hit rate 0.48% among 360,000; in the data active = activation above about 15%;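 note: untransfected CHO-K1 host cells lacking M1 receptor as counterscreen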
CHO-K1 Ca antag – M1 antagonist counterscreen hit in parental CHO-K1 cells. ATP-induced calcium, Fluo-8 fluorescence. inhibition, % at 3 µM. hit rate 0.6% among 360,000;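 active = inhibition above a per-plate cutoff, the plate's mean sample inhibition plus 3 SD, cut at about 24% in these data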;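 note: 0% = DMSO plus EC80 ATP and 100% = DMSO alone without ATP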
Numbers without * were called inactive; x = no result shown. In the library only some 2.9% were active in any assay of this set; here they are far more common.

SMILES	CHO parental Ca	OX1R antag-1	OX1R antag-2	CHO-K1 Ca PAM	M1 ag parental	CHO-K1 Ca antag
COc1ccccc1NC(=O)C1CCCN1S(=O)(=O)c1cccc2nsnc12 (centres undefined)	-11.6	76.1*	20.0	12.9	0.8	-12.0
CCS(=O)(=O)N1Cc2ccccc2CC1C(=O)Nc1nccs1 (centres undefined)	-13.2	17.4	-5.7	3.8	0.1	-2.4
COC(=O)CCCC1=CC2=CC(=O)C(C)(OC(=O)c3cccs3)C(=O)C2=CN1CCCOC(C)C (centres undefined)	-12.9	63.2*	-23.7	14.1	1.2	-14.6
CSc1nc(C)cc(OCCNS(=O)(=O)c2ccc(C)cc2)n1	-19.7	39.0*	12.7	6.2	0.8	-5.0
O=C1C(Cl)=C(NCCc2ccccc2)C(=O)c2ccccc21	x	x	x	11.2	-0.6	-13.7
O=C(Nc1cccnc1)c1cc(Br)c(Br)s1	-1.3	32.2	-22.7	-3.8	11.0	3.6
CCOC(=O)c1ccc(C(=S)N2CCCC2)cc1	x	x	x	10.6	-0.1	11.3
CCn1cc(CN2CCC(n3nccc3NC(=O)C(OC)c3ccccc3)CC2)cn1 (centres undefined)	-0.5	17.9	-0.4	9.6	0.6	-7.5
Cc1cc(C)cc(OCC(=O)N2CCN(c3ncccn3)CC2)c1	-8.2	-1.6	-15.2	10.9	0.7	-11.9
CC(=O)N1CCCC(c2cc(C(=O)Nc3ccccc3)no2)C1 (centres undefined)	x	x	x	-9.4	-0.2	34.4*
CC1=NNC(=O)/C1=C\c1cn(-c2ccccc2)nc1-c1ccccc1	92.5*	19.2	96.4*	5.2	3.3	18.5
O=C(CN1CCCCC1)NC1CCc2cc3c(cc21)CCC3 (centres undefined)	-15.1	19.0	-17.4	-29.6	-0.6	26.6*
CCOC(=O)C(Cc1ccccc1)NC(=O)CCCC(=O)c1ccccc1 (centres undefined)	47.3*	16.1	11.2	11.8	2.8	3.5
COc1ccc(Br)cc1CNC(=O)c1ccc2c(c1)N(C)CCS2	-17.3	56.5*	-23.9	2.3	-0.2	-6.6
Cc1cc(C)c(CSc2ncc(-c3ccc([N+](=O)[O-])cc3)[nH]2)c(C)c1	40.0*	91.3*	39.9*	-0.9	3.5	10.9
C[n+]1ccccc1/C=C/c1ccc(C#N)cc1	-9.8	19.3	-6.8	12.3	-0.2	-8.0
COc1ccc(CN(C)C(C)C(=O)Nc2cccc3ccccc23)cc1 (centres undefined)	-12.6	14.9	-27.9	13.3	-0.3	-19.1
NC(=O)c1ccc(SCC(=O)OCC(=O)N2CCCCC2)c([N+](=O)[O-])c1	21.7	63.4*	-3.0	14.1	-0.2	-0.8
COc1cc(Nc2ccc(C(=O)O)cc2[N+](=O)[O-])cc(OC)c1	-3.2	53.7*	-6.6	18.1	-0.3	-6.5
COc1ccccc1NCC(=O)N/N=C/C=C/c1ccccc1	-9.7	16.9	-6.5	-15.5	-0.5	23.9*
Cc1ncc(CO)c(/C=N/NC(=O)c2ccc(O)cc2)c1O	0.1	3.3	5.6	-6.5	0.1	6.4
CSCCC(NS(=O)(=O)c1ccc(Cl)cc1)C(=O)OCC(=O)N(C(C)C)C(C)C (centres undefined)	-14.4	24.8	-20.3	7.3	0.4	-4.1
O=S(=O)(Nc1cccc2ncccc12)c1cccs1	40.1*	32.4	26.8	3.3	1.3	15.3
CCCCN(C(=O)c1cccc(S(=O)(=O)N2CCCCC2)c1)C1CCS(=O)(=O)C1 (centres undefined)	-30.3	-4.2	-18.3	-8.5	0.2	-5.4
CN(C)C1(CNC(=O)C2CCN(S(=O)(=O)c3cccc(C(F)(F)F)c3)CC2)CCCCC1	-4.4	2.1	-7.1	9.4	1.3	-5.5
Cc1onc(-c2ccccc2Cl)c1C(=O)N1CCCc2ccccc21	-19.4	35.4*	-16.5	8.8	1.4	-13.9
COc1cc(/C=C/C(=O)OCC(=O)NNC(=O)c2cc(Cl)ccc2OC)ccc1O	-11.2	3.4	-17.1	2.2	0.4	-5.5
Cc1ccc(C(=O)OCc2nc3ccsc3c(=O)[nH]2)o1	-25.6	7.0	-14.2	-11.7	0.7	-4.2

Screens as filed in PubChem BioAssay.
